Legend:
Type in all cases: functional, Canis lupus familiaris
[1] = organism: Canis familiaris; experiment: Vasodilatory activity (at 100 nmol) relative to nifedipine (at 10 nmol) by coronary artery blood flow (CBF) in isolated blood perfused canine heart preparations.
How it was run: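 The canine heart was isolated after pentobarbital (30 mg/kg iv), heparin (500 U/kg) and exsanguination. A septum–papillary muscle preparation was perfused with donor-dog blood via the anterior septal artery at constant 100 mmHg. It was preloaded to 2 g and paced at 120/min with 5 ms pulses at 1.2× threshold. Septal artery flow was read by electromagnetic flowmeter as CBF, and drugs were given intra-arterially. Ratio = effect of test compound (100 nmol) / effect of nifedipine (10 nmol). Means ± SE, n = 3 or 1.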

[2] = organism: Canis familiaris; experiment: Vasodilatory activity (at 10 nmol) relative to nifedipine (at 1 nmol) by femoral artery blood flow (FBF) in autoperfused canine femoral artery preparations.
How it was run: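 Dogs were anesthetized with pentobarbital (30 mg/kg iv, then 4 mg/kg/h infusion) and heparinized (700 U/kg, then 100 U/kg/h). The right femoral artery was autoperfused with carotid blood at 90 mL/min by pump. Flow was read by electromagnetic flowmeter in the circuit, and drugs were given intra-arterially by microsyringe. Ratio = effect of test compound (10 nmol) / effect of nifedipine (1 nmol). Means ± SE, n = 3 or 1.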

[3] = test system: Canis familiaris; experiment: Cardiovascular effect upon coronary artery blood flow(CBF) in anesthetized open-chest dogs at a dose of 10 ug/ kg administered intravenously
How it was run: (§1)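 Mongrel dogs anesthetized with pentobarbital sodium 30 mg/kg, open chest. Parameters allowed to stabilize, then drug given as single 10 μg/kg iv dose via femoral vein cannula. FBF and CBF expressed as % change from predose value; BP as change from predose value. Means ± SE, n = 3.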

[4] = test system: Canis familiaris; experiment: Cardiovascular effect upon blood pressure(BP) in anesthetized open-chest dogs at a dose of 10 ug/ kg administered intravenously; how it was run: as §1
[5] = test system: Canis familiaris; experiment: Cardiovascular effect upon femoral artery blood flow(FBF) in anesthetized open-chest dogs at a dose of 10 ug/ kg administered intravenously; how it was run: as §1

Row | Structure (SMILES) | CBF Ratio [1] | FBF Ratio [2] | CBF Ratio [3] | BP [4] [mmHg] | FBF Ratio [5] | CBF % change [3] | FBF % change [5]
1 | CCC(=O)Nc1c(C)cc(C(=O)N2CCC(N(C)CCc3ccccc3)CC2)cc1[N+](=O)[O-] | 0.09 | 0.24 |  |  |  |  | 
2 | CCC(=O)Nc1c(C)cc(C(=O)N2CCC(N(C)CCc3ccccc3)CC2)cc1OC.Cl | 0 | 0.7 | 11 | -14 | 48 |  | 
3 | CCCc1cc(C(=O)N2CCC(N(C)CCc3ccccc3)CC2)cc2ccc(O)nc12.Cl | 0.35 | 1.61 |  | -22 |  | 8 | 67
4 | CCC(=O)Nc1ccc(C(=O)N2CCC(N(C)CCc3ccccc3)CC2)cc1Cl.Cl | 0.16 | 1.71 |  |  |  |  | 
5 | CCC(=O)Nc1c(C)cc(C(=O)N2CCC(N(C)CCc3ccccc3)CC2)cc1Cl.Cl | 0.08 | 0.1 |  |  |  |  | 
6 | CN(CCc1ccccc1)C1CCN(C(=O)c2ccc3c(c2)CCC(=O)N3)CC1.Cl | 0 | 1.64 |  | -9 |  | 11 | 38
7 | CCC(=O)Nc1cc(C)c(C(=O)N2CCC(N(C)CCc3ccccc3)CC2)cc1C.Cl | 0 | 0.49 |  |  |  |  | 
8 | CN(CCc1ccccc1)C1CCN(C(=O)c2ccc3c(c2)NC(=O)CC3)CC1 | 0.07 | 0.19 |  |  |  |  | 
9 | CN(CCc1ccccc1)C1CCN(C(=O)c2cc3c(c([N+](=O)[O-])c2)NC(=O)CC3)CC1 | 0.28 | 0.68 |  |  |  |  | 
10 | CN(CCc1ccccc1)C1CCN(C(=O)c2cccc3c2NC(=O)CC3)CC1.Cl | 0.09 | 0.62 |  |  |  |  | 
11 | CCC(=O)Nc1ccc(C(=O)N2CCC(N(C)CCc3ccccc3)CC2)cc1[N+](=O)[O-].Cl | 0.26 | 0.29 |  |  |  |  | 
12 | CCC(=O)Nc1ccc(C(=O)N2CCC(N(C)CCc3ccccc3)CC2)cc1 | 0.02 | 1.23 |  | -7 |  | 5 | 38
13 | CCc1cc(C(=O)N2CCC(N(C)CCc3ccccc3)CC2)cc2c1NC(=O)CC2.O=C(O)C(=O)O | 0.18 | 1.07 |  | -26 |  | 15 | 54
14 | CCC(=O)Nc1ccc(C(=O)N2CCC(N(C)CCc3ccccc3)CC2)c(C)c1C.Cl | 0 | 0.43 |  |  |  |  | 
15 | Cc1cc(C(=O)N2CCC(N(C)CCc3ccccc3)CC2)cc2c1NC(=O)CC2.Cl | 0.14 | 0.67 |  | -26 |  | 13 | 32
16 | CN(CCc1ccccc1)C1CCN(C(=O)C2CC(=O)Nc3ccccc32)CC1.Cl (stereo not drawn) | 0.01 | 0.85 |  | -15 |  | 13 | 101
17 | CC(C)c1cc(C(=O)N2CCC(N(C)CCc3ccccc3)CC2)cc2c1NC(=O)CC2.Cl | 0.25 | 1.13 |  | -19 |  | 15 | 73
18 | CN(CCc1ccccc1)C1CCN(C(=O)c2cc([N+](=O)[O-])c3nc(O)ccc3c2)CC1.Cl | 1.15 | 1.6 |  | -21 |  | 9 | 32
19 | Cc1cc2c(cc1C(=O)N1CCC(N(C)CCc3ccccc3)CC1)CCC(=O)N2.O=C(O)C(=O)O | 0.02 | 3.01 |  | -13 |  | 11 | 41
20 | CCc1cc(C(=O)N2CCC(N(C)CCc3ccccc3)CC2)cc2ccc(O)nc12.O=C(O)C(=O)O | 0.18 | 0.96 |  | -22 |  | 26 | 78
21 | COC(=O)C1=C(C)NC(C)=C(C(=O)OC)C1c1ccccc1[N+](=O)[O-] [NIFEDIPINE] |  |  |  | -37 |  | 104 | -28
22 | COc1cc2nc(O)ccc2cc1C(=O)N1CCC(N(C)CCc2ccccc2)CC1 | 0.04 | 1.07 |  | -9 |  | 7 | 26
23 | COc1cc(C(=O)N2CCC(N(C)CCc3ccccc3)CC2)cc2ccc(O)nc12.Cl | 0.04 | 1.36 |  | -10 |  | 10 | 55
24 | COc1cc2c(cc1C(=O)N1CCC(N(C)CCc3ccccc3)CC1)CCC(=O)N2.Cl | 0 | 1.98 |  | -8 |  | 8 | 26
25 | CN(CCc1ccccc1)C1CCN(C(=O)c2cccc3nc(O)ccc23)CC1.Cl | 0.01 | 0.32 |  |  |  |  | 
